Source: PubChem
PglD inh = inhibitors of Campylobacter jejuni PglD acetyltransferase | purified PglD enzyme, DTNB colorimetric CoA detection | inhibition, % at 12.5 µM | hit rate 0.098% among 360,000; in the data active = inhibition above about 16%, passing the limit was not always enough; inconclusive = no clear call, values can overlap the other calls
RAD54 inh = inhibitors of human RAD54 branch migration; AID 602329; Q92698; RAD54 Holliday junction branch migration, FAM/BHQ fluorescence; hit rate 0.14% among 360,000; inhibition, % at 10.4 µM;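 active = mean normalized replicate activity at least 40 and at least half of replicates scoring 40 or more; inconclusive = only one of the two criteria met; inactive = mean below 40 and under half of replicates reaching 40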;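 also: 0% = median of neutral control wells and 100% = median of positive control wells; inhibitors cause a drop in the FAM fluorescence signal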
Cneo AK release = Cryptococcus neoformans lysis via adenylate kinase release. C. neoformans lysis, adenylate kinase release luminescence, 4 h; normalised: neutral wells 0, clomiphene wells 100. lysis activity, % at 15 µM. AID 651654. hit rate 0.2% among 360,000;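 active = mean lysis activity across replicates of at least 80%, whatever share of replicates individually reach that level; inactive = mean lysis activity below 80%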
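Assay system: Cryptococcus neoformans yeast cells / Dosing: single-point compound dose / Timing: 4 h at 37 °C static, read 1 h later / Measured by: luminescence of released adenylate kinase using an AK detection reagent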
RAD52 anneal inh = inhibitors of human RAD52 DNA annealing. P43351. recombinant RAD52 DNA annealing, FRET fluorescence. inhibition, % at 18.7 µM. hit rate 0.46% among 360,000;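 active = every replicate showing at least 50% inhibition; inconclusive = mean inhibition at least 50% but not in every replicate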
Target sequence (P43351 whole entry, looked up): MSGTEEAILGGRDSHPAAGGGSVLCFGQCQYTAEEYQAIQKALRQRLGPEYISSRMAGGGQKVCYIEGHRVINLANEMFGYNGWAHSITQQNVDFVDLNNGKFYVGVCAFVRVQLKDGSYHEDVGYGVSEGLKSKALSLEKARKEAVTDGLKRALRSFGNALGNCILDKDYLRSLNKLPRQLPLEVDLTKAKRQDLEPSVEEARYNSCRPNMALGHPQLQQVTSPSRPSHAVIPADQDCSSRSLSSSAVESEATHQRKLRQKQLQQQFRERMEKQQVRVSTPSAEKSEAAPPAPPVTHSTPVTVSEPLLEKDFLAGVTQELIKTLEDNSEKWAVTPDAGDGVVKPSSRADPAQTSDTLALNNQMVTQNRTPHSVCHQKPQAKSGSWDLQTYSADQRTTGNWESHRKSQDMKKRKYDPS
Ecoli rRNA inh = inhibits bacterial ribosomal RNA function over humanized ribosomes | E. coli WT GFP vs humanized-ribosome RFP mutants, fluorescence, 24 h; stronger effect = lower value; DMSO median 0, no signal -100 | AID 720706 | GFP signal change (wild-type ribosome), % (no concentration beside the values) | hit rate 1.6% among 350,000;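 active = significant combined selectivity score with lowered wild-type GFP, culture density cut under 30%, mutant RFP and density less affected; inactive = any of these conditions unmet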
HepG2 tox = kills or reduces viability of HepG2 cells | shares compounds with Ecoli rRNA inh | ATP luminescence, 72 h | activity change, negative = cytotoxicity, unspecified at 26 µM | 30 tested, under 10 active;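 active = compounds whose fitted half-maximal signal-loss concentration is at most twice their highest valid dose; inconclusive = flat curve with 30 to 70% signal loss, or poor fit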
AID977621 = growth inhibition of wild-type GFP E. coli, dose response, H69 mutant RFP, cherry-pick | 1,900 tested, under 10 active | E. coli wild-type GFP strain growth, fluorescence, 24 h | AID 977621 | shares compounds with Ecoli rRNA inh | activity change, negative = inhibition at 50 µM;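 active = Wild-type ribosome reporter drop at least double the humanized mutant ribosome reporter drop, growth loss under a set limit; inconclusive = no clear call, values can overlap the other calls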;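 also: wild-type GFP and H69 mutant RFP strains grown together 50/50 in each well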
AID977628 = E. coli growth inhibition, wild-type GFP versus h24 humanized RFP strain, dose response, h24 mutant RFP vs wild-type GFP, cherry-pick. shares compounds with Ecoli rRNA inh. activity change, negative = inhibition at 50 µM. 1,900 tested, under 10 active. E. coli WT GFP strain growth, fluorescence, 24 h. AID 977628;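 active = compound lowering the normal-ribosome reporter at least twice as much as the humanized-ribosome reporter, growth loss under a set limit; inconclusive = no clear call, values can overlap the other calls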;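 also: wild-type GFP and h24 humanized RFP strains co-cultured 1 to 1 per well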
* hit, by the source's call; ? = inconclusive; · = no result given. A selection: hits, their analogues and other compounds. The true share with any hit is near 1.9%.

SMILES	PglD inh	RAD54 inh	Cneo AK release	RAD52 anneal inh	Ecoli rRNA inh	AID977621	AID977628	others
CC(C)n1nnnc1C1c2ccccc2C(=O)N1CCc1ccccc1F (stereo not given)	·	·	·	-0.4	17.1	·	·
COc1ccc(CN(C)C(=O)c2cc(-c3ccc(OC)c(OC)c3)nc3ccccc23)c(OC)c1	2.0	-2.9	-1.0	-4.6	-23.0*	-3.32	-3.5
CC1(Cc2ccccc2C#N)C(=O)Nc2cc(-c3ccccc3Cl)ccc21 (stereo not given)	-5.5	-2.9	-1.1	-20.3	-11.1*	·	·	HepG2 tox=8.46
Cn1c(CC2C(=O)Nc3ccc(Br)cc32)nc2ccccc2c1=O (stereo not given)	4.2	-0.9	-0.8	-7.9	-28.8*	-1.92	3.71
CCOC(=O)Cc1nnc(NC(=O)CSc2nc3ccccc3[nH]2)s1	·	·	·	-13.2	-16.9*	·	-15.6
COCC(=O)N(C)C[C@H]1Oc2ncc(C#CCC3CCCC3)cc2C(=O)N([C@H](C)CO)C[C@H]1C	2.2	0.3	-0.8	-17.7	2.5	·	·
CCOc1ccc(S(=O)(=O)N(C)c2ccc(OCC(=O)NCc3cccnc3)cc2)cc1	·	·	·	-15.4	-19.5*	3.34	-9.21
COc1ccc(NC(=O)c2cccs2)cc1C(=O)N1CCN(c2ccccc2)CC1	3.5	-14.6	-0.3	-12.1	-20.9*	-6.99	-13.9
CCCCc1cc(=O)oc2cc(C)cc(OCC(=O)N3CCC(C(=O)O)CC3)c12	2.7	-1.7	4.2	-0.8	16.9	·	·
COc1ccc2c3c(n(C)c2c1)[C@@H](CO)N(Cc1ccccc1OC)CC31CCN(C(=O)C2CC2)CC1	·	·	·	-103.9	1.5	·	·
COc1ccccc1C1CCN(C(=O)c2ccco2)CC1	1.7	-10.4	-2.8	-11.6	-23.3*	-4.13	?
O=C(N[C@@H]1C[C@@H]2O[C@H](CO)CC[C@@H]2O[C@@H]1CCc1ccc(C#Cc2ccccc2)cc1)c1ccccn1	·	·	·	9.7	·	·	·
O=C(C[C@@H]1C=C[C@@H](NC(=O)c2cccnc2)[C@@H](CO)O1)NCc1ccc(Cl)c(Cl)c1	14.3	4.1	1.1	0.6	1.3	·	·
COc1ccc2c3c(n(C)c2c1)[C@@H](CO)N(Cc1ccccc1Cl)CC31CN(C(C)=O)C1	·	·	·	·	-0.9	·	·
Cc1ccccc1-n1ncc2c1CC(C)(C)CC2NC(=O)CCN1Cc2ccccc2C1=O (stereo not given)	-5.2	0.7	0.8	-6.4	-23.9*	-10.7	·
C[C@H]1CN([C@@H](C)CO)C(=O)c2cc(NC(=O)Nc3ccccc3)ccc2O[C@@H]1CN(C)C(=O)Nc1ccc2c(c1)OCO2	·	·	·	·	6.8	·	·
O=c1c2ccccc2nc(COc2ccccc2)n1/N=C/c1c[nH]c2ccccc12	-2.2	1.9	-2.3	-39.8	4.6	·	·
CCCCNC(=O)c1c(N)[nH]c(C(=O)c2ccccc2)c1-c1ccccn1	·	·	·	-8.1	-26.8*	-2	-15.3
CC(=O)N1[C@@H]2c3ccc(-c4cccc(F)c4)c(=O)n3C[C@H]1[C@H](CO)[C@H]2C(=O)NCCCN(C)C	·	·	·	16.8	2.3	·	·
Cc1ccc2oc(=O)n(CCOc3ccccc3)c2c1	·	·	·	-25.4	17.9	·	·
CC(C)C[C@H]1CN([C@@H](Cc2ccccc2)CN2CCC[C@@H]2CN2C(=O)C(=O)NC[C@@H]2Cc2ccc(O)cc2)C(=O)C(=O)N1CC1CCCCCC1	10.4	-2.5	1.3	-7.0	-15.8	·	·
CC[C@H]1C/C=C\C[C@H](CC)NC(=O)[C@@H](C)CC(=O)N1	·	·	·	·	4.7	·	·
O=C(COc1ccc(Cl)cc1)NCc1ccccc1	-1.8	0.7	-2.7	-11.6	-6.6	·	·
CC(C)Oc1cccc(C(=O)C2CCCN(Cc3ccc4nonc4c3)C2)c1 (stereo not given)	·	·	·	-16.6	-28.6*	?	·
Cc1cccc(S(=O)(=O)N2C[C@@H]3N[C@H](C2)C3c2ccc(-c3cncnc3)cc2)c1 (stereo not given in full)	·	·	·	·	2.0	·	·
SMILES	PglD inh	RAD54 inh	Cneo AK release	RAD52 anneal inh	Ecoli rRNA inh	AID977621	AID977628	others
COC(=O)[C@]1(Sc2ccc(C)cc2)CC(=O)N[C@@H]1c1ccccc1	·	·	·	-13.2	-21.1*	-6.43	?
C[C@H]1CN([C@@H](C)CO)S(=O)(=O)c2ccc(C#Cc3ccccc3F)cc2O[C@@H]1CN(C)C	-1.9	6.5	11.5	-7.4	0.2	·	·
O=C(Nc1ccccc1Cl)c1ccc2c(c1)N(Cc1ccc(F)cc1)C(=O)CS2=O (stereo not given)	0.9	13.8	-0.7	-8.5	-23.0*	-11.5	·
COc1ccc(OC)c(N(CC(=O)Nc2ccccc2F)S(=O)(=O)c2ccccc2)c1	·	·	·	-8.2	-24.0*	-10.7	·
Cc1ccccc1S(=O)(=O)c1cc2ccccc2nc1N	3.9	4.9	0.5	-7.5	-30.1*	1.04	·
CN(C)c1ccc(CNS(=O)(=O)c2ccc3c(c2)NC(=O)CS3)cc1	6.2	4.0	-1.4	-13.7	-13.6	·	·
CCCN1C(=O)C(O)(c2c(C)[nH]c3ccccc23)c2ccccc21 (stereo not given)	12.6	-8.5	-6.7	-16.0	-18.3*	-4.71	-5.56
O=C(NCc1ccc2c(c1)OCO2)C1CCCN1S(=O)(=O)c1ccc(Cl)cc1 (stereo not given)	·	·	·	-4.3	-19.0*	-24.2	·
COc1ccccc1-c1c(C)oc2c(CN3CCOCC3)c(O)ccc2c1=O	-5.1	5.1	1.7	-15.7	-6.6	·	·
O=Cc1ccc(-n2cncn2)cc1	·	·	·	6.3	-0.2	·	·
N#Cc1cccc(-c2ccc(C3[C@H]4CNC[C@@H]3N4C(=O)Nc3cccc(F)c3)cc2)c1 (stereo not given in full)	·	·	·	37.6	-57.7	·	·
CS(=O)(=O)N1CC2CCCN2c2ccc(C(F)(F)F)cc21 (stereo not given)	3.7	-10.5	1.5	-20.2	-32.5*	-1.43	-2.84
N#C/C(=N\Nc1cccc(F)c1)C(=N)N1CCCCCC1	·	·	·	-3.1	17.2	·	·
COc1ccc(C2N(S(=O)(=O)c3ccc(C)cc3)CCN2S(=O)(=O)c2ccc(C)cc2)cc1	-1.6	6.6	2.3	-4.2	-0.9	·	·
C#CC(C)(C)NC(=O)c1ccc(-c2ccccc2F)cc1	·	·	·	-0.2	-23.1*	0.68	-4.7
C[C@@H]1CN([C@H](C)CO)C(=O)c2cc(N(C)C)ccc2O[C@@H](C)CCCCO[C@@H]1CN(C)C(=O)CCC(F)(F)F	3.6	-13.0	3.0	-141.2	4.0	·	·
